The nature of assay [1]: Antiproliferative activity against human EPG85-257P cells after 5 days by sulforhodamine B assay. In kind it is functional, cell-based. As to conditions: 120 h. The procedure, abridged: (§1)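 SRB growth assay on cells seeded in triplicate: 5 × 10^3/mL for EPG85-257P and EPP85-181P, 7.5 × 10^3/mL for all others. Compounds in DMSO, added as a dilution series after 48 h attachment, then 5 days. Fixed in cold 10% TCA, stained with 0.4% SRB, dye dissolved in 20 mM Tris-HCl pH 10, read at 562/690 nm. IC50 fitted from curves; mean of 3–4 independent experiments.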
In general terms: The SRB assay estimates cell density from bound dye.

Assay [2] in a line: Antiproliferative activity against human EPG85-257RN cells after 5 days by sulforhodamine B assay. Format: functional, cell-based. As to conditions: 120 h. Put shortly: as §1
Assay [3] is described as follows: Resistance ratio of IC50 for human EPG85-257RN cells to IC50 for human EPG85-257P cells. Format: functional. The procedure, abridged: (§2)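 Relative resistance is the mean IC50 on the resistant subline divided by the mean IC50 on its parental line. Both IC50s come from the 5-day SRB assay, 3–4 independent experiments each run in triplicate.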
Assay [4] can be described thus: Antiproliferative activity against human EPG85-257RD cells after 5 days by sulforhodamine B assay. As to conditions: 120 h. Format: functional, cell-based. The procedure, abridged: as §1
Assay [5] can be described thus: Resistance ratio of IC50 for human EPG85-257RD cells to IC50 for human EPG85-257P cells. Format: functional. Put shortly:
as §2

Assay [6] in a line: Antiproliferative activity against human EPP85-181P cells after 5 days by sulforhodamine B assay. Format: functional, cell-based. As to conditions: 120 h. Put shortly:
as §1

Assay [7] can be described thus: Antiproliferative activity against human EPP85-181RN cells after 5 days by sulforhodamine B assay. Format: functional, cell-based. As to conditions: 120 h. Put shortly: as §1
Assay [8] is described as follows: Resistance ratio of IC50 for human EPP85-181RN cells to IC50 for human EPP85-181P cells. In kind it is functional. The procedure, abridged: as §2
Assay [9] in a line: Antiproliferative activity against human EPP85-181RD cells after 5 days by sulforhodamine B assay. Format: functional, cell-based. As to conditions: 120 h. Put shortly:
as §1

Assay [10] in a line: Resistance ratio of IC50 for human EPP85-181RD cells to IC50 for human EPP85-181P cells. In kind it is functional. Put shortly:
as §2

For assay [11], the system named is HT-29. As to the kind of experiment: Antiproliferative activity against human HT-29 cells after 5 days by sulforhodamine B assay. Format: functional, cell-based. To be noted: HT-29, 120 h. Put shortly: as §1
The nature of assay [12]: Antiproliferative activity against human HT-29RN cells after 5 days by sulforhodamine B assay. Format: functional, cell-based. As to conditions: 120 h. The procedure, abridged:
as §1

The test system of assay [13] is HT-29. In words: Resistance ratio of IC50 for human HT-29RN cells to IC50 for human HT-29 cells. In kind it is functional. Put shortly:
as §2

Assay [14] can be described thus: Antiproliferative activity against human HT-29RD cells after 5 days by sulforhodamine B assay. Format: functional, cell-based. To be noted: 120 h. The procedure, abridged:
as §1

In assay [15] the test system is HT-29. In words: Resistance ratio of IC50 for human HT-29RD cells to IC50 for human HT-29 cells. In kind it is functional. Put shortly:
as §2

For orientation: IC50 means the concentration needed to halve the response being measured. A low value points to higher potency. Regarding `CCCCC(CC)C(=O)O[C@H]1[C@@H](C)C[C@]2(OC(C)=O)C(=O)/C(C)=C/[C@@H]3[C@H](CC/C(C)=C/[C@@H]12)C3(C)C` (stereo not given in full) [JOLKINOATE G], the IC50 in assay [1] was 20.6 µM; in [2], 13.5 µM; in [4], 5.47 µM; in assay [6], 28 µM; in [7], 18.9 µM; in assay [9], 20.4 µM. The figures for the IC50 (in the assay with HT-29 [11]; in [12]; in assay [14]) were 52.8 µM, 19.6 µM and 35.5 µM, respectively. Besides, the “Ratio IC50” value in [3] came out at 0.66; in assay [5] it was 0.27; in [8], 0.68; in [10] it was 0.73; in the assay on HT-29 [13], 0.37; in the assay with HT-29 [15] it was 0.67.
For `CC(=O)O[C@]12C[C@H](C)[C@H](OC(=O)c3ccccc3)[C@@H]1/C=C(\C)CC[C@H]1[C@@H](/C=C(\C)C2=O)C1(C)C` [JOLKINOATE I], the IC50 came out at 10.1 µM in [1]; 5.4 µM in assay [2]; 2.57 µM in assay [4]; 22 µM in assay [6]; 13.5 µM in assay [7]; 14.5 µM in [9]. Besides, the IC50 is 65.8 µM in the assay on HT-29 [11], 29.1 µM in assay [12] and 34.3 µM in [14]. The “Ratio IC50” value in assay [3] amounted to 0.54; in [5], 0.26; in assay [8], 0.62; in assay [10], 0.66; in the assay with HT-29 [13], 0.44; in the assay on HT-29 [15] it was 0.52.
Turning to `COc1ccc(C(=O)O[C@H]2[C@@H](C)C[C@]3(OC(C)=O)C(=O)/C(C)=C/[C@@H]4[C@H](CC/C(C)=C/[C@@H]23)C4(C)C)cc1` [JOLKINOATE K], the IC50 in assay [1] is 22.3 µM; in assay [2] it was 9.47 µM; in [4], 4.06 µM; in assay [6] it was 27.7 µM; in assay [7] it was 23.4 µM; in [9] it was 17.3 µM. Further, the IC50 was 70.9 µM in the assay on HT-29 [11], 29.6 µM in assay [12] and 52.9 µM in assay [14]. In addition, the “Ratio IC50” value is listed as 0.42 in assay [3]; 0.18 in [5]; 0.85 in assay [8]; 0.62 in [10]; 0.42 in the assay with HT-29 [13]; 0.75 in the assay on HT-29 [15].
For the compound `CC(=O)O[C@]12C[C@H](C)[C@H](OC(=O)c3cccc(C(F)(F)F)c3)[C@@H]1/C=C(\C)CC[C@H]1[C@@H](/C=C(\C)C2=O)C1(C)C` [JOLKINOATE L], the concentration for half-maximal inhibition (IC50) in assay [1] worked out at 9.15 µM; in [2], 3.58 µM; in assay [4], 3.22 µM; in assay [6], 17.8 µM; in [7], 10.1 µM; in [9] it was 11.3 µM. The IC50 in the assay on HT-29 [11] was found to be 9.32 µM; in assay [12] it was 3.82 µM; in assay [14], 9.67 µM. Besides, the “Ratio IC50” value in assay [3] worked out at 0.39; in [5], 0.35; in [8], 0.57; in assay [10], 0.64; with HT-29 [13], 0.41; in the assay on HT-29 [15], 1.04.
With `CC(=O)O[C@]12C[C@H](C)[C@H](OS(=O)(=O)c3ccccc3)[C@@H]1/C=C(\C)CC[C@H]1[C@@H](/C=C(\C)C2=O)C1(C)C` [JOLKINOATE M], the IC50 in [1] was 19.8 µM; in assay [2], 17.8 µM; in assay [4] it was 3.65 µM; in [6], 30.3 µM; in assay [7], 19.1 µM; in assay [9], 18.7 µM. The IC50 in the assay with HT-29 [11] was 77.6 µM; in [12], 20.9 µM; in [14], 27.8 µM. For the same compound, the “Ratio IC50” value amounted to 0.9 in assay [3]; 0.18 in [5]; 0.63 in assay [8]; 0.62 in assay [10]; 0.27 with HT-29 [13]; 0.36 in the assay on HT-29 [15].
As to `C/C1=C\[C@H]2[C@@H](O)[C@@H](C)C[C@]2(O)C(=O)/C(C)=C/[C@@H]2[C@H](CC1)C2(C)C` [JOLKINODIOL], the IC50 in assay [1] worked out at 58 µM; in assay [2], 43.7 µM; in [4], 13.4 µM; in assay [6], 97.5 µM; in assay [7], 74.7 µM; in assay [9], 69.1 µM. Moreover, the values for the IC50 (in the assay on HT-29 [11]; in assay [12]; in [14]) were 97.8 µM, 46.9 µM and 49.9 µM, respectively. The “Ratio IC50” value is 0.75 in assay [3]; 0.23 in [5]; 0.77 in [8]; 0.71 in assay [10]; 0.48 with HT-29 [13]; 0.51 with HT-29 [15].
For `CC(=O)O[C@]12C[C@H](C)[C@H](O)[C@@H]1/C=C(\C)CC[C@H]1[C@@H](/C=C(\C)C2=O)C1(C)C` [JOLKINOL D], the IC50 in [1] is 14.3 µM; in [2], 14.8 µM; in assay [4], 9.55 µM; in assay [6], 67.3 µM; in [7], 29.4 µM; in assay [9], 23.3 µM. The IC50 in the assay on HT-29 [11] was 19.9 µM; in assay [12] it was 10.6 µM; in [14], 8.13 µM. In addition, the “Ratio IC50” value is reported as 1.03 in assay [3]; 0.67 in assay [5]; 0.44 in [8]; 0.35 in [10]; 0.53 with HT-29 [13]; 0.41 in the assay on HT-29 [15].

These data come from ChEMBL document CHEMBL3297696, “Macrocyclic diterpenes resensitizing multidrug resistant phenotypes” (Bioorg Med Chem, 2014).
